Activity calls are given as the source filed them. The calls are words filed in the database; no cut-off is given here.
Columns and labels:
HCT-116 = test: Antiproliferative activity against human HCT116 cells after 72 hrs by SRB assay; format: functional, cell-based; conditions: HCT-116, 72 h
Outline: (§1)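 Colorimetric growth assay with IC50 values derived; etoposide as positive control. Cell lines: A549 (lung cancer), HCT116 (colon cancer), MDA-MB-231 (breast cancer), SK-Hep-1 (liver cancer), SNU638 (stomach cancer), MRC5 (normal lung […]).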

SNU-638 = test: Antiproliferative activity against human SNU638 cells after 72 hrs by SRB assay; format: functional, cell-based; conditions: SNU-638, 72 h; outline: as §1
[1] = biological target: Leucine--tRNA ligase, cytoplasmic (Homo sapiens) (UniProt Q9P2J5); test: Inhibition of Leucyl-tRNA synthetase-mediated mTORC1 signaling activation in human HEK293 cells assessed as reduction in leucine-induced S6K phosphorylation preincubated for 50 mins followed by leucine-stimulation and measured after 10 mins by Western blot analysis; format: cell-based
Leucine--tRNA ligase, cytoplasmic (Homo sapiens), sequence (Q9P2J5 whole entry, looked up): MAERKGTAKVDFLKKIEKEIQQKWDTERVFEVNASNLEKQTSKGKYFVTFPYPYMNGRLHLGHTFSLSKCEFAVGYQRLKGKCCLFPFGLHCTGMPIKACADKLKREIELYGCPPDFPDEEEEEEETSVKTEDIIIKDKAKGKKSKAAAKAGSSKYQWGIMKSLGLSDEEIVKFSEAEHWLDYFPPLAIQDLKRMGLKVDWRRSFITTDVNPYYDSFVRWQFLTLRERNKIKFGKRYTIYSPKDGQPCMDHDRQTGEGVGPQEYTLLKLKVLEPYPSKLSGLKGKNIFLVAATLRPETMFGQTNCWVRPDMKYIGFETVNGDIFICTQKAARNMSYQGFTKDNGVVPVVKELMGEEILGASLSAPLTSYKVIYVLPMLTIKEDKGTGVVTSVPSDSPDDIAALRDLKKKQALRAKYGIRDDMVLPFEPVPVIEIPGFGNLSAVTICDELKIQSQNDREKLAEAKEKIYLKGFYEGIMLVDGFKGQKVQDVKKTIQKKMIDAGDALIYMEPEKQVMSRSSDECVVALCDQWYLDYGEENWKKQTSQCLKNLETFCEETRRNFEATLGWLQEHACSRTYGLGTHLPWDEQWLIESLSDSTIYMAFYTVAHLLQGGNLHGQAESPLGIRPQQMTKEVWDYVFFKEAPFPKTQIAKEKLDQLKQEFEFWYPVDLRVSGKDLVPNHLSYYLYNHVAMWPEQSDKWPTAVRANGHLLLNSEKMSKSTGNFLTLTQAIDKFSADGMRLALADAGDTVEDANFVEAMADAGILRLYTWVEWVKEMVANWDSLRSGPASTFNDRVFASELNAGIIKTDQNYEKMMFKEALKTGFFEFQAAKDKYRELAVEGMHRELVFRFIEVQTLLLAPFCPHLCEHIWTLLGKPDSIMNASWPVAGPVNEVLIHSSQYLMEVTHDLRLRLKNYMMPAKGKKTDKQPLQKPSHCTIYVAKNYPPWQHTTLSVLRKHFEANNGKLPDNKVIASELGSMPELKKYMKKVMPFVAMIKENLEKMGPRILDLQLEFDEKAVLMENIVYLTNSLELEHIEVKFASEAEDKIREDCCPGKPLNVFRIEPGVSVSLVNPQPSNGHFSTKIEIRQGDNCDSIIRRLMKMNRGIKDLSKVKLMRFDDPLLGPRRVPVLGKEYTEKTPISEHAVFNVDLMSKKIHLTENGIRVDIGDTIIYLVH
Outline: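 HEK293 cells pretreated at 20, 50, 100 and 200 µM. Leucine then added for 10 min to activate mTORC1. Dose dependence of leucine-induced S6K phosphorylation assessed by Western blot.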

HEK293 = test: Effect on leucine-induced AKT levels in human HEK293 cells at 200 uM preincubated for 50 mins followed by leucine-stimulation and measured after 10 mins by Western blot analysis; format: functional, cell-based
SK-HEP1 = test: Antiproliferative activity against human SKHEP1 cells after 72 hrs by SRB assay; format: functional, cell-based; conditions: SK-HEP1, 72 h; outline: as §1
MDA-MB-231 = test: Antiproliferative activity against human MDA-MB-231 cells after 72 hrs by SRB assay; format: functional, cell-based; conditions: MDA-MB-231, 72 h; outline: as §1
mTORC2 (Homo sapiens) = mTORC2 (Homo sapiens) (UniProt P42345+Q6R327+Q9BVC4+Q9BPZ7); test: Inhibition of mTORC2 signaling in human HEK293 cells assessed as reduction in leucine-induced AKT phosphorylation at 200 uM preincubated for 50 mins followed by leucine-stimulation and measured after 10 mins by Western blot analysis; format: cell-based
A549 = test: Antiproliferative activity against human A549 cells after 72 hrs by SRB assay; format: functional, cell-based; conditions: A549, 72 h; outline: as §1
MRC5 = test: Antiproliferative activity against human MRC5 cells after 72 hrs by SRB assay; format: cell-based; conditions: MRC5, 72 h; outline: as §1
[2] = biological target: Leucine--tRNA ligase, cytoplasmic (Homo sapiens) (UniProt Q9P2J5); test: Inhibition of Leucyl-tRNA synthetase-mediated mTORC1 signaling activation in human HEK293 cells assessed as reduction in leucine-induced S6K phosphorylation at 200 uM preincubated for 50 mins followed by leucine-stimulation and measured after 10 mins by Western blot analysis; format: cell-based
Outline: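 HEK293 cells pretreated with test agent at a fixed 200 µM, alongside rapamycin (100 nM) and leucinol (800 µM) as references. mTORC1 then activated by adding leucine for 10 min. S6K phosphorylation read by Western blot.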

SMILES | IC50 (HCT-116) | IC50 (SNU-638) | inhibition [1] | Activity (HEK293) | IC50 (SK-HEP1) | IC50 (MDA-MB-231) | inhibition (mTORC2 (Homo sapiens)) | IC50 (A549) | IC50 (MRC5) | inhibition [2]
CC(C)[C@@H](O)[C@H](O)C(=O)NS(=O)(=O)OC[C@H]1O[C@@H](n2cnc3c(N)ncnc32)C[C@@H]1O | 6.52 µM | 4.72 µM | Dose-dependent effect | inactive | 5.74 µM | 6.27 µM | inactive | 5.04 µM | > 20 µM | Active
CC(C)C[C@H](O)C(=O)NS(=O)(=O)OC[C@H]1O[C@@H](n2cnc3c(N)ncnc32)[C@H](O)[C@@H]1O | 3.47 µM | 4.5 µM | Dose-dependent effect | inactive | 1.76 µM | 2.61 µM | inactive | 1 µM | 16.6 µM | Active
